Series [1] has as its system Hepatitis C virus. Briefly: Inhibition of HCV subtype 1b NS5B Cdelta21 RNA dependent RNA polymerase expressed in Escherichia coli JM109 assessed as inhibition of [alpha32P]CTP incorporation after 1 hr by scintillation assay. Particulars: JM 109, 1 h; call rule not given here. More on the design: species or system Hepatitis C virus subtype 1b.
Series [2] has as its system Hepatitis C virus. Kind of series: Antiviral activity against HCV infected in human hepatoma cells. Type of series: functional, organism-based, Hepacivirus hominis.
Series [3] is described as follows: AUC (0 to 24 hrs) in rat at 10 mg/kg, po. It is filed as ADME, organism-based. Set-up: time < 24 hr, dose 10 mg/kg, route oral. Particulars: plasma.
Series [4] is described as follows: Permeability from apical to basal side of human Caco2 cells. Particulars: Caco-2, read-out: permeability. It is filed as ADME, cell-based.
A short description of series [5]: Drug uptake in rat liver at 10 mg/kg, po after 6 hrs. It is filed as ADME, organism-based. More on the design: dose 10 mg/kg, route oral. Particulars: read-out: Drug uptake. The gist of the method:
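Rats dosed orally at 10 mg/kg; liver tissue concentration measured 6 h after dosing, reported in ng/g.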

The nature of series [6]: AUC (0 to 24 hrs) in dog at 2 mg/kg, po. Type of series: ADME, organism-based, Canis lupus familiaris. More on the design: time < 24 hr, dose 2 mg/kg, route oral. Particulars: plasma.
Series [7] is described as follows: Clearance in human hepatocytes assessed per million cells. Type of series: ADME, cell-based, Hepatocyte. Particulars: read-out: CLH.
Series [8] deals with T1, Cytochrome P450 2D6 (Homo sapiens, UniProt P10635). Briefly: Inhibition of CYP2D6 co-incubated with substrate. It is filed as ADME.
T1 sequence (P10635 whole entry): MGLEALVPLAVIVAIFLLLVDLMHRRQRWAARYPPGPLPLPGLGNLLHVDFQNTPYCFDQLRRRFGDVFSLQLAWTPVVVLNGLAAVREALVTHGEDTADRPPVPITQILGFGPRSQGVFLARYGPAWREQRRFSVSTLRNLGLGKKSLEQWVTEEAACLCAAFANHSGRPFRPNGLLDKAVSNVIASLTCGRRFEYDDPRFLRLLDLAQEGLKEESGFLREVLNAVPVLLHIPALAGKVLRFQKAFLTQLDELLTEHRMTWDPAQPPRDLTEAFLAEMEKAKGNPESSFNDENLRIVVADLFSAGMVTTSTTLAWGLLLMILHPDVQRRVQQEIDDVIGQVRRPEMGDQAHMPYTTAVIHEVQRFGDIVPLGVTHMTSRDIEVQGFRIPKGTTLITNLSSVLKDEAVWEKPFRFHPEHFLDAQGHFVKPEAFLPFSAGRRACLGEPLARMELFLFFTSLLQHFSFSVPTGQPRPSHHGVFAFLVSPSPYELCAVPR
Series [9] addresses T2, Cytochrome P450 3A4 (Homo sapiens, UniProt P08684). Kind of series: Inhibition of CYP3A4 co-incubated with substrate. Type of series: ADME.
Series [10] addresses T3, Cytochrome P450 2C9 (Homo sapiens, UniProt P11712). Briefly: Inhibition of CYP2C9 co-incubated with substrate. Type of series: ADME.
Series [11] addresses T4, Cytochrome P450 2C19 (Homo sapiens, UniProt P33261). Kind of series: Inhibition of CYP2C19 co-incubated with substrate. Type of series: ADME.
Series [12] addresses T1, Cytochrome P450 2D6. Kind of series: Inhibition of CYP2D6 preincubated prior to substrate addition. Type of series: ADME.
Series [13] deals with T2, Cytochrome P450 3A4. Kind of series: Inhibition of CYP3A4 preincubated prior to substrate addition. Type of series: ADME.
In series [14] the target is T3, Cytochrome P450 2C9. Briefly: Inhibition of CYP2C9 preincubated prior to substrate addition. It is filed as ADME.
Series [15] has as its target T4, Cytochrome P450 2C19. Briefly: Inhibition of CYP2C19 preincubated prior to substrate addition. Type of series: ADME.
Series [16] concerns the target Voltage-gated inwardly rectifying potassium channel KCNH2 (Homo sapiens, UniProt Q12809). Briefly: Inhibition of human ERG at 10 uM by efflux assay.

T3 sequence (P11712 whole entry): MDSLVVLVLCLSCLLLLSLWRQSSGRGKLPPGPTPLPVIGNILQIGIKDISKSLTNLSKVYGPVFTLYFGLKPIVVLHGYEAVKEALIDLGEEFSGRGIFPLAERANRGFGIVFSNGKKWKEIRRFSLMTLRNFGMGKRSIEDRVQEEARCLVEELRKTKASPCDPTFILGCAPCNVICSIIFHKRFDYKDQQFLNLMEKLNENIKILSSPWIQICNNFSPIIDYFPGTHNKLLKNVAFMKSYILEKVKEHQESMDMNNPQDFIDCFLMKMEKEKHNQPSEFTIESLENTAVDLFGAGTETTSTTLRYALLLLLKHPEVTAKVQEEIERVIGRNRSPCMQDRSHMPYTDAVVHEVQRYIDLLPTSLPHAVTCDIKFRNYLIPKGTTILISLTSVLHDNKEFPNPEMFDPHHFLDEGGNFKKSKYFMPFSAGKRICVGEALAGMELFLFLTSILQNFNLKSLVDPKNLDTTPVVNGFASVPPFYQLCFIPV
T4 sequence (P33261 whole entry): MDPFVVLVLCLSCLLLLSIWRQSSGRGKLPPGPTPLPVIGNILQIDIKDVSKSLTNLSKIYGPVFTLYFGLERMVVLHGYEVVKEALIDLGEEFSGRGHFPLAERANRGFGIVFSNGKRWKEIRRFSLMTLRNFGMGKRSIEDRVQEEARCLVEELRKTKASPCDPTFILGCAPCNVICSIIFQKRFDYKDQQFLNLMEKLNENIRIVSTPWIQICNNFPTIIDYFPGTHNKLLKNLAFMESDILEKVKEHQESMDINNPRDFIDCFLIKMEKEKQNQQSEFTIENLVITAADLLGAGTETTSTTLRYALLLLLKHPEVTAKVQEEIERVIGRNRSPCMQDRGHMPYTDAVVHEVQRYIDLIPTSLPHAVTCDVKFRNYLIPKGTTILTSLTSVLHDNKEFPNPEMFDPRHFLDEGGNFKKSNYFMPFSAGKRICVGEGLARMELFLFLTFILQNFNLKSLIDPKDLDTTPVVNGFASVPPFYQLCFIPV
T2 sequence (P08684 whole entry): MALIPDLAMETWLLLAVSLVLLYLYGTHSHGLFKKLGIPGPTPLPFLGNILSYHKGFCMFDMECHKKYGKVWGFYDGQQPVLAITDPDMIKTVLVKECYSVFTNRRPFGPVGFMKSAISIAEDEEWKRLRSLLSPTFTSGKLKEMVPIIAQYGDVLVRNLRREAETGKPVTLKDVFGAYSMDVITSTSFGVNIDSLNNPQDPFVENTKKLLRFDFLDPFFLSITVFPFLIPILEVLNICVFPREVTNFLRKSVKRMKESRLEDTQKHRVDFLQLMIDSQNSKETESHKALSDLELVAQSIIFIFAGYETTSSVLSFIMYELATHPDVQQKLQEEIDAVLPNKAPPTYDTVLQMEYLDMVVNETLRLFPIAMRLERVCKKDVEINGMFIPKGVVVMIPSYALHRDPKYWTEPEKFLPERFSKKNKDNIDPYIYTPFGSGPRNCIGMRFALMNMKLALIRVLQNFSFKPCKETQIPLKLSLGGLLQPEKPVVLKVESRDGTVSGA
Voltage-gated inwardly rectifying potassium channel KCNH2, sequence (Q12809 whole entry): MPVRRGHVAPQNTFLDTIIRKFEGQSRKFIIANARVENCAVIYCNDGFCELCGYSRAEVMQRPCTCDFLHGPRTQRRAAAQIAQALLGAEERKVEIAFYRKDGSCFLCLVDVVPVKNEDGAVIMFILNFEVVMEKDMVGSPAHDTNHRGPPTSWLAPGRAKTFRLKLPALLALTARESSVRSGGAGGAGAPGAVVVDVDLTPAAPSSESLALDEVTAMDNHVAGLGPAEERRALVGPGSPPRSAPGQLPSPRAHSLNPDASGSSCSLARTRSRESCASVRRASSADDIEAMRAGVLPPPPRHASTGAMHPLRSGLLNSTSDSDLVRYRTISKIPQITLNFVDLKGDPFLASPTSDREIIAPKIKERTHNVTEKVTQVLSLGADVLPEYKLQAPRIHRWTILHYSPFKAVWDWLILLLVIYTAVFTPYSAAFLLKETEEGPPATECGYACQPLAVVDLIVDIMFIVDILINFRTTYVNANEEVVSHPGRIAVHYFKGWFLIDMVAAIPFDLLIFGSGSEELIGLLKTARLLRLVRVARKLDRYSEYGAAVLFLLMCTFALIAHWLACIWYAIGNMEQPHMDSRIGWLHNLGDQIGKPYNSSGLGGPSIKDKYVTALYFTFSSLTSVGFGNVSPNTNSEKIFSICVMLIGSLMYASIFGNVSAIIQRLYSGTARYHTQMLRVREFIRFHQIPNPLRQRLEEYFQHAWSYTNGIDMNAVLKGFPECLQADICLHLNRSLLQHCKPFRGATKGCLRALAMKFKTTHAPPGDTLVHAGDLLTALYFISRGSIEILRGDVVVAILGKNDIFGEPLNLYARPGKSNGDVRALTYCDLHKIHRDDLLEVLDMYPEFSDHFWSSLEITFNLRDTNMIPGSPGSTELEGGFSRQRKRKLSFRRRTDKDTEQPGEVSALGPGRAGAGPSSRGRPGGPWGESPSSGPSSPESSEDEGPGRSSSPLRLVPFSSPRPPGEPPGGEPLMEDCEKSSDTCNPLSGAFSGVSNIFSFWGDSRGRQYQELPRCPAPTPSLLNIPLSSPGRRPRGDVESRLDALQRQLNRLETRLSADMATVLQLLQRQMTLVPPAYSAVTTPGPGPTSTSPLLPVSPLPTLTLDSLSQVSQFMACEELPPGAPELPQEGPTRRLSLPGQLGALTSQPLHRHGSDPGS

Consider `Cc1cc2c(-c3ccc[nH]c3=O)c(C(=O)NS(=O)(=O)C3CC3)n(Cc3cc(F)ccc3F)c2cc1F`, for which the half-inhibitory concentration (IC50) was 0.008 µM in the series with Hepatitis C virus [1]; greater than 20 µM on Cytochrome P450 2D6 [8]; greater than 20 µM at Cytochrome P450 3A4 [9]; greater than 20 µM at Cytochrome P450 2C9 [10]; greater than 20 µM at Cytochrome P450 2C19 [11]; greater than 20 µM on Cytochrome P450 2D6 [12]. Further, the half-inhibitory concentration (IC50) against Cytochrome P450 3A4 [13], on Cytochrome P450 2C9 [14] and at Cytochrome P450 2C19 [15] was greater than 20 µM throughout. This compound also showed an EC50 with Hepatitis C virus [2] of 0.02 µM. For the same compound, the area under the curve AUC(0-t) at 24 h in series [3] came to 14 µM·h; in [6] it was 8 µM·h. Also, in series [4], the Papp A→B is 3.5 ×10⁻⁶ cm/s. Also, the concentration at 6 h in series [5] turned out to be 5850 ng/g. The hepatocyte CLint in series [7] is less than 1 µL/min/1e6 cells. For the same compound, in series [16], the “inhibition (INH)” value is reported as “Not Active”.

One may read the IC50 as the concentration at which inhibition is half-maximal. The term EC50 denotes the midpoint of the concentration-response curve. The AUC(0-t) is the area under the concentration-time curve up to a stated or last time point. Higher therefore signals more exposure.
